In this assay the target is T1, OR5B17 (Homo sapiens) (UniProt Q8NGF7).
T1 sequence (whole entry): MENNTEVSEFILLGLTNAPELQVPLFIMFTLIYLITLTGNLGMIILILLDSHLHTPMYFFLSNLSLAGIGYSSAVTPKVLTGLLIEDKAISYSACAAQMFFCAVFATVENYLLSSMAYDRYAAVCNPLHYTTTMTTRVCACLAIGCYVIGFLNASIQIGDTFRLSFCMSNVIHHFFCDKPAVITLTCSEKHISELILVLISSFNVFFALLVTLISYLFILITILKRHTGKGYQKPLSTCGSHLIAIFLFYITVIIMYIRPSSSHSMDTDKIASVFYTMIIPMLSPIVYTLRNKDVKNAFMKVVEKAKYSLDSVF
To be noted: stereoisomer not certain. The gist of the method:
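Assay methods differ from source to source, frequently being transient luciferase assays in mammalian cell lines. For each receptor–molecule pair, the label responsive (active) applies when the original authors judged the measured signal statistically different from baseline, and non-responsive (inactive) applies otherwise.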
As to `CCc1ccc(CC(C)(C)C=O)cc1`, the “odorant receptor agonist call” value is “active”.

In the case of `C=CC(C)(CCC=C(C)C)OC(C)=O` (stereo unspecified), the “odorant receptor agonist call” value was “inactive”.

As for `CC(C)=CCCC(C)CC=O` (stereo unspecified), the “odorant receptor agonist call” value was “inactive”.

As for `C=CCOC(=O)COCCC(C)C`, the “odorant receptor agonist call” value was “inactive”.

As to `CC(C)(C)C1CCCCC1OCCCCO` (stereo unspecified), the “odorant receptor agonist call” value was “inactive”.

As to `CC(C)CCCC(C)(C)O`, the “odorant receptor agonist call” value is “inactive”.

With `CC(=O)OCc1ccccc1`, the “odorant receptor agonist call” value is “inactive”.

As to `C=CC(C)(O)CCC=C(C)CCC=C(C)C` (stereo unspecified), the “odorant receptor agonist call” value was “inactive”.

For `CCCCCC1COCCC1OC(C)=O` (stereo unspecified), the “odorant receptor agonist call” value is “inactive”.

On to `CC(=O)C=CC1=C(C)CCCC1(C)C`, for which the “odorant receptor agonist call” value is “inactive”.

In the case of `CC(C)=CCCC(C)=CCO`, the “odorant receptor agonist call” value is “inactive”.

Consider `CCCCC1CCC(=O)O1` (stereo unspecified), for which the “odorant receptor agonist call” value was “inactive”.

Turning to `CCOC(=O)CC1(C)OCCO1`, the “odorant receptor agonist call” value is “inactive”.

Turning to `CC1CC(C)(c2ccccc2)CO1` (stereo unspecified), the “odorant receptor agonist call” value is “inactive”.

For the compound `CC=CC(=O)C1C(C)=CCCC1(C)C` (stereo unspecified), the “odorant receptor agonist call” value is “inactive”.

Regarding `CCCC(C)C(=O)OCC` (stereo unspecified), the “odorant receptor agonist call” value is “inactive”.

Take `Cc1occc(=O)c1OC(=O)C(C)C`: the “odorant receptor agonist call” value was “inactive”.

In the case of `CC(CC=O)c1ccc(C(C)(C)C)cc1` (stereo unspecified), the “odorant receptor agonist call” value was “inactive”.

Take `CC1=CCC2CC1C2(C)C` (stereo unspecified): the “odorant receptor agonist call” value was “inactive”.

As for `CCCCCC1C(=O)CCC1CC(=O)OC` (stereo unspecified), the “odorant receptor agonist call” value was “inactive”.

As to `CCC(=O)C=CC1C(C)=CCCC1(C)C` (stereo unspecified), the “odorant receptor agonist call” value was “inactive”.

Source of the values: the M2OR odorant receptor database.
